Data: ChEMBL document CHEMBL4513216, “Probing the Open Global Health Chemical Diversity Library for Multistage-Active Starting Points for Next-Generation Antimalarials” (ACS Infect Dis, 2020)

Test: Toxicity liver stage against HepG2, at 10uM
Type: cell-based
Set-up: test concentration 10 uM, cell line HepG2-A16-CD81EGFP
Details: human, HepG2-A16-CD81EGFP cells; read-out: INHIBITION
Method in brief: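 Uninfected HepG2-A16-CD81EGFP cells, 3 × 10^3 per well, 1536-well, plated on prespotted compound at 10 μM final, parasite-free screening media added to match infected plates; puromycin 10 μM positive, DMSO 0.5% negative; run in parallel with 48 h PbLuc assay at 37 °C, 5% CO2; viability by CellTiter-Glo luminescence, normalized to controls.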

Row | Compound | cytotoxicity at 10 µM
1 | COc1cc(OC)cc(C2NC(=O)CN2Cc2ccc(Br)cc2)c1 (stereo not given) | -6.67%
2 | CN(C)c1nc(N)nc(CN2CCC(c3nc4ccccc4o3)CC2)n1 | -6.9%
3 | COc1ccccc1CN1C[C@@H](F)[C@@H](OCc2nc3ccccc3[nH]2)C1 | 9.55%
4 | CCNC(=O)N1CC[C@H]2CC(=O)N(CCN3CCNC3=O)CC[C@H]2C1 | 2.22%
5 | COc1cccc(Oc2nc(C)c(C(=O)O)s2)c1OC | 1.96%
6 | N#Cc1nc(COc2ccc3c(c2)OCO3)oc1N1CCCC1 | -42.7%
7 | Cc1ccc(S(=O)(=O)c2ncccc2CN2CCCCC2)cc1 | -47.6%
8 | CSc1ccccc1C(=O)NCCC(O)c1ccco1 (stereo not given) | -9.95%
9 | O=C(C1CCCO1)N1CCCn2c(nnc2Cn2cccn2)C1 (stereo not given) | 16.6%
10 | CCC(=O)N1CCc2nc(N3CCOCC3)nc(N(C)C)c2CC1 | 28.9%
11 | COCCCN1CC2(CCCCN2C(=O)COC)CC1=O (stereo not given) | 2.5%
12 | CC(C)OC[C@H]1CCC[C@]12CN(S(=O)(=O)c1cccs1)CCO2 | -1.52%
13 | Cn1cc(CN2CCc3ncnc(C4CCOC4)c3CC2)cn1 (stereo not given) | -7.46%
14 | COCC(=O)N1CCN(C(=O)NC(C)C)CC2(CC(=O)N(C)C2)C1 (stereo not given) | 1.76%
15 | CCC(CC)C(=O)N1CCc2nc(N3CCCC3)nc(C)c2CC1 | 1.79%
16 | COc1ccc(CN2Cc3cnn(C)c3C(COCC3CC3)C2)cc1 (stereo not given) | 14.5%
17 | CCOc1cccc2c1OCC(=O)N(c1ccc(N(C)C)cc1)C2 | 4.28%
18 | CC(=O)Nc1ncc(-c2ccc(C)cc2)[nH]1 | -4.63%
19 | CN1CCC(Cc2cnc3ccccc3c2)C1 (stereo not given) | 1.42%
20 | COCCNC(=O)c1cc(S(=O)(=O)N2CCCCCC2)cs1 | -14.8%
21 | CNc1ccc(CC2CCCN(C(=O)c3cccc(C)n3)C2)nn1 (stereo not given) | -12.3%
22 | Cc1ncsc1C(=O)N1CCC(O)(CN2CCc3ccccc3C2)C1 (stereo not given) | -8.11%

Row | Compound | cytotoxicity at 10 µM
23 | CC(=O)N1CCCC1c1cc(N2CCN(CC3CC3)CC2)cc(C)n1 (stereo not given) | -2.14%
24 | CC(C)CSCCN1CCN(S(C)(=O)=O)CC1 | -3.66%
25 | CCCOc1ccc(CN)c(OC(F)F)c1 | -41.7%
26 | CC(C)(C)C(=O)NCC(=O)Nc1cccnc1 | -4.96%
27 | Cc1[nH]nc2ncc(C(=O)N3CCN(C(C)(C)C)CC3)cc12 | -4.36%
28 | COc1cccc(C(=O)NS(=O)(=O)c2cc(Cl)sc2Cl)c1OC(F)F | -0.268%
29 | CC(=O)Nc1ccc(CNCC(O)c2ccc(Cl)cc2)cc1 (stereo not given) | -8.74%
30 | CCN(CC)S(=O)(=O)c1ccc(CNC(=O)N2CCC(C#N)CC2)cc1 | 20%
31 | N#Cc1cccnc1Nc1ccc(N2CCC(C(N)=O)CC2)cc1 | -40.1%
32 | CN1N=C(C(=O)NCCc2ccc(OC3CCCC3)cc2)CCC1=O | -1.52%
33 | Cc1cc(CNC(=O)NCCCC(=O)N2CCc3ccccc32)no1 | 5.02%
34 | OC1(CNCc2ccc(F)c(C(F)(F)F)c2)CCSCC1 | 5.1%
35 | COCCOc1ncccc1C(=O)N(C)c1nccs1 | -44.1%
36 | COc1ncccc1NC(=O)N1CCOCC1C (stereo not given) | -4.86%
37 | Cc1nc(CNC(C)c2ccc(S(=O)(=O)N(C)C)cc2)no1 (stereo not given) | -4.32%
38 | CC(c1ncc(C(C)(C)C)o1)N1CCN(Cc2ccncc2)CC1 (stereo not given) | -12.3%
39 | O=C(O)c1cc(S(=O)(=O)Nc2cccc3c2OCCO3)ccc1F | 12.3%
40 | Cc1nc(C(=O)N(CC2CCCO2)c2ccncc2)cs1 (stereo not given) | -7.3%
41 | COc1cc(CN(C)C(=O)NCc2cccc3c2OCO3)ccc1SC | -6.08%
42 | CCOc1ncccc1CNC(=O)N1CCCC1c1cccs1 (stereo not given) | 4.93%
43 | CC(C)(C)c1noc(CCC(=O)N2CCN(Cc3ccc(Cl)s3)CC2)n1 | 3.36%
44 | Cc1c(C(=O)NCC(C)C)nnn1-c1cccc2c1CCN(CCO)C2 | 8.09%

Row | Compound | cytotoxicity at 10 µM
45 | O=C(c1cccnc1O)N1CCC(COc2ccccc2)CC1 | 9.53%
46 | CSC1(CNc2ncc(Br)cn2)CCOCC1 | -8.93%
47 | Cc1nc(C2CCCN2Cc2cc(Cl)c3c(c2)OCCO3)no1 (stereo not given) | 7.1%
48 | CCCNC(=O)C1CCN(CC2(O)CCC(C)CC2)CC1 (stereo not given) | 4.55%
49 | CCN(Cc1noc(C(C)C)n1)Cc1ccc(C#N)cc1F | -2.48%
50 | CS(=O)(=O)Cc1noc(CN2CCN(c3ccccc3Cl)CC2)n1 | 5.09%
51 | Cc1cccc2c1NC1(CCCC1)NC2=O | -48.5%
52 | CC1CN(C)c2ccccc2CN1C(=O)c1ccncc1 (stereo not given) | -23.4%
53 | CO[C@H]1CO[C@@]2(CCCN(C(=O)N3CCCC3)C2)C1 | -108%
54 | O=C(c1cccs1)N1CCC2(CC1)CCN(S(=O)(=O)C1CC1)CC2 | -106%
55 | CNCC(=O)Nc1cccc(-c2cnc(NCCS(C)(=O)=O)nc2)c1 | -1.31%
56 | O=C(CC1CCCC1)N[C@H]1CN(Cc2c[nH]cn2)C[C@@H]1C1CC1 | -54.7%
57 | CCCN(Cc1ccccn1)Cc1ccccc1OC | -43.3%
58 | CNC(=O)[C@@H]1C[C@@H](N)CN1c1nc(N2CCCC2)nc(C)c1C | -7.82%
59 | Cc1cc(C)c2nc(C)cc(C(=O)NCc3csc(N(C)C)n3)c2c1 | 13.5%
60 | CCN1CCC(CNS(=O)(=O)N2CCc3ccccc3C2)C1 (stereo not given) | -15.4%
61 | CC(C)c1ncc(CN2C[C@@H](CN3CCCC3)[C@@H](CO)C2)cn1 | -7.3%
62 | COc1ccccc1-n1nc(-c2ccco2)n(CC(=O)NC(C)C)c1=O | 2.57%
63 | O=C(NCCn1cccn1)Nc1cc(C(=O)N2CCOCC2)ccc1Cl | -46.6%
64 | NC(=O)C1CCN(CC(=O)NCCn2cc(Cl)cn2)CC1 | -50%
65 | O=C(c1cccnc1SC/C=C/c1ccccc1)N1CC[C@H](O)C1 | -9.66%
66 | O=C(O)c1cc(-n2cc3c(n2)CCC3)cc(S(=O)(=O)N2CCOCC2)c1 | -7.95%

Row | Compound | cytotoxicity at 10 µM
67 | CC(O)C(=O)N1CCN(c2ccccc2Cl)C(=O)C1 (stereo not given) | -1.59%
68 | Clc1cccnc1N1CCC(C2CCN(Cc3cccnc3)CC2)C1 (stereo not given) | 2.92%
69 | Cc1nc2c(c(N(C)C)n1)CCN(C(=O)CN1CCC(O)CC1)C2 | 3.6%
70 | Cc1ccc2cc(CN(C)Cc3ccccn3)c(=O)[nH]c2c1 | 3.08%
71 | CCN(C)C(=O)c1cccc(S(=O)(=O)NCCc2nc(C)cc(=O)[nH]2)c1 | -39.9%
72 | CN1CCCC2(CCN(C(=O)Cc3cc4c(cc3Cl)OCCO4)C2)C1=O (stereo not given) | 10.1%
73 | O=C(Cn1c(=O)n(Cc2ccco2)c2ncccc21)Nc1ccccn1 | 0.822%
74 | Nc1nc2nc(C3CCCN(C(=O)c4cscn4)C3)ccc2s1 (stereo not given) | -1.44%
75 | CC(C)c1nnc2n1CCN(C(=O)c1cc3cc(F)ccc3[nH]1)C2 | 3.98%
76 | COc1ccc(OC2CCN(Cc3ccn(C)c(=O)c3)CC2)cc1 | -5.25%
77 | CCc1csc(C2CCCN(C(=O)c3ncccn3)C2)n1 (stereo not given) | -1.92%
78 | Cc1cnn(C2CN(CC(=O)NCCc3cccs3)C2)c1 | -3.92%
79 | Cc1nc(C)n(CC2CN(Cc3cccc(OC(C)C)c3)CCO2)n1 (stereo not given) | -5.44%
80 | CC(C)(C)c1ncc(C(=O)NCCNC(=O)Cc2ccccc2)s1 | -6.44%
81 | COCCN1CCC(CNC(=O)C2(c3ccccc3)CCC2)C1 (stereo not given) | -5.36%
82 | c1ccc2oc(CCCN3CCCC(Cn4cncn4)C3)nc2c1 (stereo not given) | -27.8%
83 | COc1ccc(Cl)cc1NCC(=O)NCCNc1ncccn1 | -9.24%
84 | CC(C(=O)N1CCC(Nc2cccnn2)CC1)n1cccn1 (stereo not given) | -9.17%
85 | COc1ccc(NC(=O)C2CC(=O)N(C)C2)cn1 (stereo not given) | -16.5%
86 | Cc1cc(C)n(CC2CCCN2CC(=O)N(C)Cc2ccc(C)o2)n1 (stereo not given) | -15.4%
87 | Cc1cnn(CCC(=O)N2CCCC(c3cc(C)[nH]n3)C2)c1 (stereo not given) | -23.6%
88 | Cn1cnnc1C1CCCN(C(=O)COCc2ccccc2)C1 (stereo not given) | -18.1%

Row | Compound | cytotoxicity at 10 µM
89 | CSCC(=O)N1CCCC(n2ccnc2C(C)C)C1 (stereo not given) | -18.2%
90 | c1ccc(Cn2cccn2)c(CNCC2CNc3ccnn3C2)c1 (stereo not given) | -10.7%
91 | CNS(=O)(=O)c1cccc(CNc2cc(C(F)(F)F)ccn2)c1 | -6.85%
92 | CC(C)CN1C(=O)CCC12CCC(NC(=O)NCc1cccnc1)CC2 (stereo not given) | -118%
93 | O=C(C1CCCC1)N1C[C@@H](c2ccsc2)[C@@H]2CN(C3CCCC3)CC[C@@H]21 | 4.79%
94 | O=c1ccc2c([nH]1)CCC(NCc1ccc(F)cc1)C2 (stereo not given) | -1.87%
95 | COc1cccc(CC(=O)N2CC[C@@H]3[C@H](CC2)N(C)CCS3(=O)=O)c1 | 3.68%
96 | CC(C)CN1CCc2[nH]nc(C(=O)N3CCCC3)c2C1 | -98.9%
97 | Cc1cccc(CN2C(=O)CO[C@@H]3CN(Cc4cnn(C)c4)C[C@H]32)c1 | 1.1%
98 | Cc1ccc(CN2CCc3onc(C(=O)NC(C)C)c3C2)o1 | 11.5%
99 | Cc1nc(C)c2c(n1)CCN(Cc1nccn1C)CC2 | -122%
100 | Cn1nccc1-c1nnn2c1COCC(CNCC1CC1)C2 (stereo not given) | -98.8%
101 | O=C(C1CCC1)N1CCC2(CCN(Cc3cccc(F)c3)CC2)CC1 | -4.29%
102 | CCc1ccc(CN2CCC3(CC2)CC(N2CCN(C)CC2)CO3)cc1 (stereo not given) | -2.88%
103 | Cc1ccc(C(=O)N2CCn3cnc(COCC4CC4)c3C2)cn1 | 4.03%
104 | Cc1ccc(CN2Cc3nccn3CC(Cn3cccn3)C2)s1 (stereo not given) | -101%
105 | CNC(=O)[C@@H](CC(C)C)N1CCC[C@H]1C(=O)N(C)Cc1cccnc1 | 3.95%
106 | CC(C)CN1CC[C@@H]2[C@H](CC1)N(S(C)(=O)=O)CCS2(=O)=O | 2.05%
107 | Cc1cccc(S(=O)(=O)N2C[C@@H]3C[C@H](C(=O)NCC(C)C)[C@H](C2)O3)c1 | 6.53%
108 | C=C1C(C)(C)[C@@H]2CC[C@]1(C(=O)N1CCC(Cn3cc(CO)nn3)CC1)C2 | -6.01%
109 | CC(C)NC(=O)NCC1(COc2cnccn2)C[C@@H](O)[C@@H](O)C1 (stereo not given in full) | -9.85%
110 | c1ccc(CN2C[C@@H]3CC[C@H]2CN(Cc2nnc(C4CC4)o2)C3)cc1 | -22.4%
